The test system of assay [1] is Mus musculus. As to the kind of experiment: Effect on learning and memory process in CD1 albino mouse assessed as decrease in retention latency at 10 mg/kg, po after 24 hrs by passive avoidance test. The arrangement: dose 10 mg/kg. Type of assay: functional, organism-based. An outline of the steps:
(§1)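 Step-through passive avoidance in a two-compartment box (lit and dark compartments joined by a guillotine door). Male CD-1 mice dosed po (1% CMC) 30 min before training; retention tested 24 h later. Training and retention latencies recorded; mean ± SEM of 15-20 mice versus controls.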

For assay [2], the system named is Mus musculus. Description: Effect on learning and memory process in CD1 albino mouse assessed as decrease in retention latency at 30 mg/kg, po after 24 hrs by passive avoidance test. Type of assay: functional, organism-based. On the set-up: dose 30 mg/kg. An outline of the steps:
as §1

Assay [3] relates to Mus musculus. As to the kind of experiment: Effect on ethanol-induced sleeping time in CD1 albino mouse assessed as increase in duration of loss of righting reflex at 10 mg/kg, po preincubated 30 mins before ethanol challenge. Type of assay: functional, organism-based. On the set-up: dose 10 mg/kg.
The species named for assay [4] is Bos taurus. Description: Displacement of [3H]flumazenil from GABAA/Benzodiazepine receptor in bovine brain at 10 uM. In a few lines: (§2)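 Bovine brain membranes; displacement of specific [3H]flumazenil (Ro15-1788) binding. Percent inhibition measured at 10 μM; Ki determined only when inhibition at that concentration exceeded 80%. Ki given as mean ± SEM of five determinations.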
For orientation: In a radioligand displacement assay an active substance lowers the binding of a labelled ligand.

In assay [5] the test system is Mus musculus. As to the kind of experiment: Effect on ethanol-induced sleeping time in CD1 albino mouse assessed as increase in duration of loss of righting reflex at 30 mg/kg, po preincubated 30 mins before ethanol challenge. On the set-up: dose 30 mg/kg. Type of assay: functional, organism-based.
Assay [6] has as its system Mus musculus. Description: Anxiolytic activity in CD1 albino mouse at 30 mg/kg, po after 30 mins by light/dark box test in presence of flumazenil. It is filed as functional, organism-based. On the set-up: dose 30 mg/kg. In a few lines: (§3)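 Light/dark box in male CD-1 mice. Test substance given po in 1% CMC 30 min before the test, with flumazenil 100 mg/kg ip (saline) co-treatment. Transfers between compartments and time in the lit side recorded. Mean ± SEM of 15-20 mice.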

Assay [7] has as its system Mus musculus. Description: Anxiolytic activity in CD1 albino mouse at 30 mg/kg, po after 30 mins by light/dark box test. Type of assay: functional, organism-based. The arrangement: dose 30 mg/kg. An outline of the steps:
(§4)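 Male CD-1 mice (22-24 g) given test substance po in 1% CMC (10 mL/kg), tested 30 min later in a light/dark box. Transfers between compartments and time spent in the illuminated side were measured. Values are mean ± SEM of 15-20 mice; compared with controls.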

Assay [8] concerns Mus musculus. As to the kind of experiment: Anxiolytic activity in CD1 albino mouse at 10 mg/kg, po after 30 mins by light/dark box test. It is filed as functional, organism-based. On the set-up: dose 10 mg/kg. An outline of the steps:
as §4

Assay [9] concerns Mus musculus. As to the kind of experiment: Anticonvulsant activity against pentylenetetrazole-induced convulsions in CD1 albino mouse assessed as convulsion latency at 10 mg/kg, po preincubated for 30 mins before pentylenetetrazole challenge measured for 30 mins (RVb=599 +/- 37.6 seconds). It is filed as functional.
The subject of assay [10] is Mus musculus. As to the kind of experiment: Effect on explorative capacity in CD1 albino mouse assessed as curiosity-related number of head plugging activity on hole at 50 mg/kg, po after 30 mins by hole-board test. Type of assay: functional. In a few lines:
(§5)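 Hole-board test in male CD-1 mice: animals placed singly on the board and allowed to explore panel and holes. Test run 30 min after po dosing in 1% CMC (10 mL/kg). Hole entries (curiosity) and plane movements (spontaneous motility) counted; 10 mice per group, compared with CMC controls.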

The subject of assay [11] is Mus musculus. Description: Effect on explorative capacity in CD1 albino mouse assessed as curiosity-related number of head plugging activity on hole at 100 mg/kg, po after 30 mins by hole-board test. It is filed as functional. In a few lines:
as §5

A short description of assay [12]: Displacement of [3H]flumazenil from GABAA/Benzodiazepine receptor in bovine brain. The arrangement: species or system Bos taurus. In a few lines: as §2
Assay [13] deals with Mus musculus. Description: Effect on motor coordination in CD1 albino mouse assessed as number of falls form rotarod at 10 mg/kg, po […] measured for 30 seconds after 30 mins of dosing by rotarod test. It is filed as functional. In a few lines: (§6)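 Rota-rod in male CD-1 mice with a pretest. Test substance given po in 1% CMC; falls from the rotating rod counted over 30 s, assessed 30 min after treatment.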
In general terms: Falling from the rotarod earlier than controls is read as motor impairment.

The test system of assay [14] is Mus musculus. Description: Effect on spontaneous motility in CD1 albino mouse assessed as number of movement on plane board at 10 mg/kg, po after 30 mins by hole-board test. It is filed as functional. In a few lines: as §5
Assay [15] deals with Mus musculus. As to the kind of experiment: Anticonvulsant activity against pentylenetetrazole-induced shock in CD1 albino mouse assessed as shock latency at 30 mg/kg, po preincubated for 30 mins before pentylenetetrazole challenge measured for 30 mins (RVb=253.1 +/- 13 seconds). It is filed as functional.
In assay [16] the test system is Mus musculus. As to the kind of experiment: Effect on spontaneous motility in CD1 albino mouse assessed as number of movement on plane board at 30 mg/kg, po after 30 mins by hole-board test. It is filed as functional. In a few lines:
as §5

For assay [17], the system named is Mus musculus. As to the kind of experiment: Effect on explorative capacity in CD1 albino mouse assessed as curiosity-related number of head plugging activity on hole at 10 mg/kg, po after 30 mins by hole-board test. It is filed as functional. An outline of the steps:
as §5

In assay [18] the test system is Mus musculus. Description: Effect on spontaneous motility in CD1 albino mouse assessed as number of movement on plane board at 50 mg/kg, po after 30 mins by hole-board test. Type of assay: functional. An outline of the steps: as §5
Assay [19] concerns Mus musculus. Description: Anticonvulsant activity against pentylenetetrazole-induced shock in CD1 albino mouse assessed as shock latency at 10 mg/kg, po preincubated for 30 mins before pentylenetetrazole challenge measured for 30 mins (RVb=253.1 +/- 13 seconds). It is filed as functional.
The subject of assay [20] is Mus musculus. As to the kind of experiment: Effect on spontaneous motility in CD1 albino mouse assessed as number of movement on plane board at 100 mg/kg, po after 30 mins by hole-board test. It is filed as functional. In a few lines: as §5
The test system of assay [21] is Mus musculus. Description: Effect on explorative capacity in CD1 albino mouse assessed as curiosity-related number of head plugging activity on hole at 30 mg/kg, po after 30 mins by hole-board test. Type of assay: functional. An outline of the steps:
as §5

Assay [22] deals with Mus musculus. As to the kind of experiment: Effect on motor coordination in CD1 albino mouse assessed as number of falls form rotarod at 30 mg/kg, po […] measured for 30 seconds after 30 mins of drug infusion by rotarod test. Type of assay: functional. An outline of the steps: as §6
Assay [23] concerns Mus musculus. Description: Anticonvulsant activity against pentylenetetrazole-induced convulsions in CD1 albino mouse assessed as convulsion latency at 30 mg/kg, po preincubated for 30 mins before pentylenetetrazole challenge measured for 30 mins (RVb=599 +/- 37.6 seconds). Type of assay: functional.
The subject of assay [24] is Mus musculus. As to the kind of experiment: Effect on learning and memory process in CD1 albino mouse assessed as improvement in retention latency at 10 mg/kg, po after 24 hrs by passive avoidance test. On the set-up: dose 10 mg/kg. It is filed as functional, organism-based. An outline of the steps: as §1
In assay [25] the test system is Mus musculus. Description: Effect on spontaneous motility in CD1 albino mouse assessed as number of movement on plane board at 3 mg/kg, po after 30 mins by hole-board test. It is filed as functional. An outline of the steps:
as §5

Assay [26] has as its system Mus musculus. Description: Effect on ethanol-induced sleeping time in CD1 albino mouse assessed as increase in duration of loss of righting reflex at 3 mg/kg, po preincubated 30 mins before ethanol challenge. It is filed as functional, organism-based. On the set-up: dose 3 mg/kg.
The subject of assay [27] is Mus musculus. As to the kind of experiment: Anxiolytic activity in CD1 albino mouse at 3 mg/kg, po after 30 mins by light/dark box test. It is filed as functional, organism-based. The arrangement: dose 3 mg/kg. In a few lines: as §4
The test system of assay [28] is Mus musculus. Description: Anxiolytic activity in CD1 albino mouse at 10 mg/kg, po after 30 mins by light/dark box test in presence of flumazenil. Type of assay: functional, organism-based. The arrangement: dose 10 mg/kg. An outline of the steps: as §3
The test system of assay [29] is Mus musculus. As to the kind of experiment: Effect on motor coordination in CD1 albino mouse assessed as number of falls form rotarod at 3 mg/kg, po administered 60 mins before test measured for 30 seconds after 30 mins of drug infusion by rotarod test. It is filed as functional. In a few lines: as §6
Assay [30] relates to Mus musculus. Description: Effect on explorative capacity in CD1 albino mouse assessed as curiosity-related number of head plugging activity on hole at 3 mg/kg, po after 30 mins by hole-board test. Type of assay: functional. In a few lines:
as §5

Assay [31] deals with Mus musculus. Description: Anticonvulsant activity against pentylenetetrazole-induced shock in CD1 albino mouse assessed as shock latency at 3 mg/kg, po preincubated for 30 mins before pentylenetetrazole challenge measured for 30 mins (RVb=253.1 +/- 13 seconds). Type of assay: functional.
Assay [32] concerns Mus musculus. Description: Anticonvulsant activity against pentylenetetrazole-induced convulsions in CD1 albino mouse assessed as convulsion latency at 3 mg/kg, po preincubated for 30 mins before pentylenetetrazole challenge measured for 30 mins (RVb=599 +/- 37.6 seconds). It is filed as functional.
Assay [33] has as its system Mus musculus. As to the kind of experiment: Effect on ethanol-induced sleeping time in CD1 albino mouse assessed as reduction in duration of loss of righting reflex at 30 mg/kg, po preincubated 30 mins before ethanol challenge. The arrangement: dose 30 mg/kg. Type of assay: functional, organism-based.
Assay [34] relates to Mus musculus. Description: Effect on learning and memory process in CD1 albino mouse assessed as improvement in retention latency at 30 mg/kg, po after 24 hrs by passive avoidance test. It is filed as functional, organism-based. On the set-up: dose 30 mg/kg. In a few lines: as §1

The structures appear in SMILES notation. Calls of active or inactive are those of the source. The calls are words filed in the database; no cut-off is given here.

`CC(Oc1ccc2c(c1)n1ncc(I)c1n[n+]2[O-])c1ccccc1` (stereo in doubt; (+)-16) [listing 1 of 2 here]: the outcome in assay [1], in [2], in [3], in [5], in assay [7] and in assay [8] was Active. The Activity in assay [4] is greater than 80%. Further, the result in [6] was inactive.
`CC(Oc1ccc2c(c1)n1ncc(I)c1n[n+]2[O-])c1ccccc1` (stereo in doubt; (+)-16) [listing 2 of 2 here]: the Activity in [9] (10 mg/kg) was 733.5 s; in assay [10] it was 39.3; in [11], 30.4; in assay [13] (10 mg/kg), 2.5; in assay [14] (10 mg/kg), 55.5; in [15] (30 mg/kg), 345.3 s. Further, the Activity was 59.7 in assay [16] (30 mg/kg); 25.1 in [17] (10 mg/kg); 62.9 in assay [18]; 543.7 s in assay [19] (10 mg/kg); 80 in [20]; 31.9 in assay [21] (30 mg/kg). Also, the Activity stood at 1.3 in assay [22] (30 mg/kg) and 607.7 s in assay [23] (30 mg/kg). In [12], the Ki (usually the equilibrium dissociation constant of an inhibitor or competing ligand from its target) was 605 nM.
For `[O-][n+]1nc2c(I)cnn2c2cc(OCc3ccccc3)ccc21`, the result in assay [24], in assay [27], in assay [7], in assay [33], in [34] and in [8] was Active. For the same molecule, the Activity in [9] is 360.8 s; in [25], 54.3; in assay [13] it was 2.2; in assay [4], greater than 80%; in [29] it was 1.5; in [14], 66.9. Further, the Activity in [15] turned out to be 354 s; in assay [16], 54.5; in [30], 29; in assay [17], 22.7; in assay [19], 266.1 s; in assay [31] it was 375 s. The Activity in assay [21] worked out at 28.7; in [22], 1.7; in assay [23] it was 479.7 s; in assay [32], 380.2 s. This molecule also came in with a Ki in assay [12] of 1.1 nM. Also, the outcome in assay [3], in assay [26], in assay [28] and in assay [6] was inactive.
